Activity calls are given as the source filed them. No cut-off for these calls is given here.
Key:
Enterobacter cloacae [1] = assay: Potentiation of meropenem-induced antibacterial activity against carbapenem-resistant Enterobacter cloacae isolate 28 harboring TEM-1 and SHV-12 assessed as meropenem MIC by CLSI protocol based assay (reference value: 32 ug/ml); format: functional
Enterobacter cloacae [2] = assay: Potentiation of meropenem-induced antibacterial activity against carbapenem-resistant Enterobacter cloacae isolate 18 harboring IMP-4 and TEM-1 assessed as meropenem MIC by CLSI protocol based assay (reference value: 32 ug/ml); format: functional
Enterobacter cloacae [3] = assay: Synergistic antibacterial activity against carbapenem-resistant Enterobacter cloacae isolate 28 harboring TEM-1 and SHV-12 assessed as fractional inhibitory concentration index in presence of meropenem by CLSI protocol based assay; format: functional
Outline: (§1)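 FIC index from MICs of compound alone, meropenem alone, and the 1:1 (mass) compound–meropenem combination, read by eye after overnight incubation in a CLSI-based assay. FIC index = MICcombo/MICcpd + MICcombo/MICMem. FIC index ≤0.5 counted as synergy. At least triplicate assays. Clinical NDM-1 isolates for 17-39; E. coli TG1 carrying the IncX3 blaNDM-1 plasmid for 15.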

Citrobacter freundii = assay: Growth inhibition of carbapenem-resistant Citrobacter freundii isolate 35 harboring CTX-M-3, KPC-2 and SHV-12 by CLSI protocol based assay; format: functional
Escherichia coli [4] = assay: Potentiation of meropenem-induced antibacterial activity against carbapenem-resistant Escherichia coli isolate 06 harboring CTX-M-14, CTX-M-3 and SHV-12 assessed as meropenem MIC by CLSI protocol based assay (Rvb >= 128 ug/ml); format: functional
Enterobacter cloacae [5] = assay: Potentiation of meropenem-induced antibacterial activity against carbapenem-resistant Enterobacter cloacae isolate 09 harboring CTX-M-3, CTX-M-14, TEM-1 and SHV-12 assessed as meropenem MIC by CLSI protocol based assay (Rvb >= 128 ug/ml); format: functional
Klebsiella oxytoca = assay: Synergistic antibacterial activity against carbapenem-resistant Klebsiella oxytoca isolate 03 harboring SHV-12 assessed as fractional inhibitory concentration index in presence of meropenem by CLSI protocol based assay; format: functional; outline: as §1
Enterobacter cloacae [6] = assay: Growth inhibition of carbapenem-resistant Enterobacter cloacae isolate 18 harboring IMP-4 and TEM-1 by CLSI protocol based assay; format: functional
Escherichia coli [7] = assay: Growth inhibition of carbapenem-resistant Escherichia coli isolate 33 harboring CTX-M-15 by CLSI protocol based assay; format: functional
[8] = Covalent inhibition of Escherichia coli NDM-1 using nitrocefin as substrate
Morganella morganii = assay: Growth inhibition of carbapenem-resistant Morganella morganii isolate 26 by CLSI protocol based assay; format: functional
HeLa [9] = assay: Cytotoxicity against human HeLa cells assessed as increase in cell viability at 0.13 to 2 mg/ml measured after 48 hrs by MTT assay relative to control; format: cell-based; settings: dose 0.13-2 mg/ml
Outline: (§2)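 MTT assay. HeLa or L929 cells were seeded at 1×10^4/well in DMEM with 10% FBS and grown 12 h at 37 °C. They were exposed to 0.13–2 mg/mL compound (DMSO stock) for 48 h, then given 0.5 mg/mL MTT for 3 h at 37 °C. Formazan was dissolved in DMSO and read at 490 nm. Survival % was blank-corrected against the 0.5% DMSO medium control.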

L929 [10] = assay: Cytotoxicity against mouse L929 cells assessed as effect on morphological changes at 0.13 to 2 mg/ml by microscopic analysis; format: cell-based; settings: dose 0.13-2 mg/ml
Outline: (§3)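 HeLa and L929 cells were examined by microscopy for morphological change after incubation with compound at the MTT-assay concentrations.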

[11] = target: Metallo-beta-lactamase type 2 (Klebsiella pneumoniae) (UniProt C7C422); assay: (§4) Inhibition of wild type N-terminal His6-tagged Klebsiella pneumoniae NDM-1 expressed in Escherichia coli BL21 using nitrocefin as substrate measured after 30 mins
Outline: (§5)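 1 nM purified His6-NDM-1 was mixed with varying compound concentrations in 50 mM phosphate buffer ± 50 µM ZnSO4 with BSA. Nitrocefin was added at 7× Km and velocity read at 482 nm, in triplicate. ln(% residual activity) versus incubation time gave kobs, which was fitted hyperbolically against concentration for KI and kinact.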

[12] = target: Metallo-beta-lactamase type 2 (Klebsiella pneumoniae, UniProt C7C422); assay: as §4; outline: as §5
[13] = target: Metallo-beta-lactamase type 2 (Klebsiella pneumoniae) (UniProt C7C422); assay: Binding affinity to denatured N-terminal His6-tagged Klebsiella pneumoniae NDM-1 expressed in Escherichia coli BL21 assessed as formation of compound-intact protein complex by measuring molecular weight measured after 20 mins by ESI-MS analysis
Outline: (§6)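 NDM-1 (20 µM) incubated 20 min with equimolar compound in 20 mM ammonium acetate. Native sample infused by nano-ESI with spray held ~20 min at 150 V. For the denatured sample, an equal volume of acetonitrile with 0.5% formic acid was added before syringe-pump loading at 5 µL/min. Complex formation was read from mass.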

[14] = target: Metallo-beta-lactamase type 2 (Klebsiella pneumoniae) (UniProt C7C422); assay: Binding affinity to wild type N-terminal His6-tagged Klebsiella pneumoniae NDM-1 expressed in Escherichia coli BL21 assessed as formation of compound-intact protein complex by measuring molecular weight measured after 20 mins by ESI-MS analysis; outline: as §6
[15] = Toxicity in Galleria mellonella wax moth larve assessed as mortality at 2 mg/kg cotreated with 2 mg/kg meropenem relative to control; format: organism-based; settings: in vivo, read-out: Activity
Outline: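 G. mellonella larvae (250–300 mg, n=10) infected in the hemocoel at the last left proleg with E. cloacae EL10 at 2.5 × 10^5 CFU/larva in PBS. Treatment was injected at the next left proleg 1 h from inoculation: vehicle, single agents at 10 mg/kg, or combinations at 2+2 or 10+10 mg/kg. Larvae were held at 37 °C and scored every 12 h for 48 h (no response to stimuli = dead). Log-rank test. Three independent experiments.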

HeLa [16] = assay: Cytotoxicity against human HeLa cells assessed as effect on morphological changes at 0.13 to 2 mg/ml by microscopic analysis; format: cell-based; settings: dose 0.13-2 mg/ml; outline: as §3
L929 [17] = assay: Cytotoxicity against mouse L929 cells assessed as increase in cell viability at 2 mg/ml measured after 48 hrs by MTT assay; format: cell-based; settings: l929, 48 h; outline: as §2
[18] = target: Metallo-beta-lactamase type 2 (Klebsiella pneumoniae) (UniProt C7C422); assay: Inhibition of wild type N-terminal His6-tagged Klebsiella pneumoniae NDM-1 expressed in Escherichia coli BL21 assessed as inactivation constant using nitrocefin as substrate measured after 30 mins; outline: as §5
[19] = target: Metallo-beta-lactamase type 2 (Klebsiella pneumoniae) (UniProt C7C422); assay: Time dependent inhibition of wild type N-terminal His6-tagged Klebsiella pneumoniae NDM-1 expressed in Escherichia coli BL21 assessed as residual activity using nitrocefin as substrate
Outline: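 Purified NDM-1 (residues G36–R270, N-terminal His6, expressed in E. coli BL21), 1 nM, mixed with varying inhibitor concentrations in 50 mM phosphate buffer with or without 50 µM ZnSO4, plus BSA. Nitrocefin at 7×Km was the substrate, read at 482 nm. Residual activity was followed against preincubation time, fitted as pseudo-first-order to give KI and kinact. Triplicate assays.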

[20] = target: Metallo-beta-lactamase type 2 (Klebsiella pneumoniae) (UniProt C7C422); assay: Inhibition of wild type N-terminal His6-tagged Klebsiella pneumoniae NDM-1 expressed in Escherichia coli BL21 assessed as loss of zinc ion at enzyme active site leading to formation of compound-intact protein complex after 20 mins by ESI-MS analysis
Outline: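 Native mass analysis: 20 µM purified NDM-1 plus equimolar compound in 20 mM ammonium acetate, 20 min, then infused into nano-ESI source (spray ~20 min at 150 V). Adduct formation and zinc content were read from protein mass.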

[21] = Toxicity in Galleria mellonella wax moth larve assessed as mortality at 10 mg/kg relative to control; format: organism-based; settings: in vivo, read-out: Activity

Metallo-beta-lactamase type 2 (Klebsiella pneumoniae), sequence (C7C422 whole entry, the tested form may be a part): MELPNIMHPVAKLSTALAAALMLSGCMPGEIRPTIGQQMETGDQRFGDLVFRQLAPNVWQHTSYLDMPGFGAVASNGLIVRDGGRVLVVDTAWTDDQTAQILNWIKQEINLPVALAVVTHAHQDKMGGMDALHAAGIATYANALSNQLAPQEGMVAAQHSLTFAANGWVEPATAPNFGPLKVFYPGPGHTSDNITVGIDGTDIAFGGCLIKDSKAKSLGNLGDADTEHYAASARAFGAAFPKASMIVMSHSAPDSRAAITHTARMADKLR
Metallo-beta-lactamase type 2, sequence (C7C422 whole entry): as the sequence (C7C422 whole entry, the tested form may be a part) above

Row | Structure (SMILES) | MIC (Enterobacter cloacae [1]) [µg/mL] | MIC (Enterobacter cloacae [2]) [µg/mL] | fractional inhibitory concentration index (FICI) (Enterobacter cloacae [3]) | MIC (Citrobacter freundii) [µg/mL] | MIC (Escherichia coli [4]) [µg/mL] | MIC (Enterobacter cloacae [5]) [µg/mL] | fractional inhibitory concentration index (FICI) (Klebsiella oxytoca) | MIC (Enterobacter cloacae [6]) [µg/mL] | MIC (Escherichia coli [7]) [µg/mL] | MIC (Morganella morganii) [µg/mL] | further results
1 | O=c1c2ccccc2[se]n1-c1ccccc1 [EBSELEN] | 64 | 64 | 2.5 | ≥ 128 | 64 | ≥ 128 | 0.5 | ≥ 128 | ≥ 128 | ≥ 128 | Ki [8]: 0.38 µM
2 | CC(C)(C)OC(=O)NCCn1[se]c2ccccc2c1=O | 4 | 16 | 0.16 | ≥ 128 | 8 | 8 | 0.13 | ≥ 128 | ≥ 128 | ≥ 128 | Activity (HeLa [9]): 70%; Activity (L929 [10]): Non-Toxic; inhibition [11]: Dose-dependent effect; IC50 [12]: 13 µM; Activity [13]: 26200 Da; Activity [14]: 26300 Da; mortality [15]: 100%; Activity (HeLa [16]): Non-Toxic; Activity (L929 [17]): Non-Toxic; Kinact [18]: 0.068 min⁻¹; Activity [19]: 11%; inhibition [20]: Active; mortality [21]: 100%
